Data on 20 molecules can be found in PubChem BioAssay AID1916 (Vanderbilt High Throughput Screening Facility, 2009).

Calls of active or inactive are those of the source. No rule for the calls is given here.

ATP-sensitive inward rectifier potassium channel 1 (Homo sapiens), sequence (P48048 whole entry, looked up): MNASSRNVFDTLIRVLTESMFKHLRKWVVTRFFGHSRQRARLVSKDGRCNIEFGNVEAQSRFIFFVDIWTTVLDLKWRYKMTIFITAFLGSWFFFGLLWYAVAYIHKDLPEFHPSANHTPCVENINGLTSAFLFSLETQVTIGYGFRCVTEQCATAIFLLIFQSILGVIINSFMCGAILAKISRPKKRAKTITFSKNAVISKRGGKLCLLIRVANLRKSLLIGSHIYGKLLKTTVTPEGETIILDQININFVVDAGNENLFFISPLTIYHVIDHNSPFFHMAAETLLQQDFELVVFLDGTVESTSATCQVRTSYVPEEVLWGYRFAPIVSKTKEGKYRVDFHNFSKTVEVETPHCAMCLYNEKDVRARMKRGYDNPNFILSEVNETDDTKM

One experiment concerns the target ATP-sensitive inward rectifier potassium channel 1 (Homo sapiens) (UniProt P48048). Put plainly: Kir1.1 thallium flux block, concentration series – Tet-inducible ROMK cells, FluoZin2, SAR follow-up (AID 1916). Conditions: thallium flux FluoZin2 fluorescence. The method, boiled down:
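Material: Tet-induced ROMK-expressing cells; Detection: FluoZin2 thallium flux fluorescence; Times: 20 min compound preincubation at room temperature; Buffer or medium: serum-free medium during overnight Tet induction; Dosing: 11 concentrations, threefold steps.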
`FC(F)(F)c1cccc(CN2CCOCCOCCN(Cc3cccc(C(F)(F)F)c3)CCOCC2)c1`: the IC50 was 30.6 µM. Turning to `COc1cccc(CN2CCOCCOCCN(Cc3cccc(OC)c3)CCOCC2)c1`, the IC50 was 25.2 µM. Take `CC(C)c1ccc(CN2CCOCCOCCN(Cc3ccc(C(C)C)cc3)CCOCC2)cc1`: the IC50 entry is “inactive”. Turning to `FC(F)(F)c1cc(CN2CCOCCOCCN(Cc3cc(C(F)(F)F)cc(C(F)(F)F)c3)CCOCC2)cc(C(F)(F)F)c1`, the IC50 is 24.3 µM.

With `O=[N+]([O-])c1ccccc1CN1CCOCCOCCN(Cc2ccccc2[N+](=O)[O-])CCOCC1`, the IC50 was 6.62 µM. In the case of `Cc1ccccc1CN1CCOCCOCCN(Cc2ccccc2C)CCOCC1`, the IC50 was 13.3 µM. `COc1ccccc1CN1CCOCCOCCN(Cc2ccccc2OC)CCOCC1`: the IC50 result is “inactive”. For the molecule `Clc1ccc(CN2CCOCCOCCN(Cc3ccc(Cl)cc3)CCOCC2)cc1`, the IC50 result was “inactive”. Regarding `O=[N+]([O-])c1ccc(CN2CCOCCOCCN(Cc3ccc([N+](=O)[O-])cc3)CCOCC2)cc1`, the IC50 is 14.2 µM. Consider `Cc1ccsc1CN1CCOCCOCCN(Cc2sccc2C)CCOCC1`, for which the IC50 was 19.7 µM. `N#Cc1ccccc1CN1CCOCCOCCN(Cc2ccccc2C#N)CCOCC1`: the IC50 is 8.53 µM. Regarding `N#Cc1cccc(CN2CCOCCOCCN(Cc3cccc(C#N)c3)CCOCC2)c1`, the IC50 is 0.324 µM. Regarding `COC(=O)c1ccc(CN2CCOCCOCCN(Cc3ccc(C(=O)OC)cc3)CCOCC2)cc1`, the concentration for half-maximal inhibition (IC50) was 32.6 µM. On to `Oc1ccccc1CN1CCOCCOCCN(Cc2ccccc2O)CCOCC1`, for which the IC50 entry is “inactive”. On to `COc1cc(CN2CCOCCOCCN(Cc3cc(OC)cc(OC)c3)CCOCC2)cc(OC)c1`, for which the IC50 is 37.6 µM. `COc1ccc(CN2CCOCCOCCN(Cc3ccc(OC)cc3)CCOCC2)cc1`: the IC50 entry was “inactive”. Regarding `CN(C)c1ccc(CN2CCOCCOCCN(Cc3ccc(N(C)C)cc3)CCOCC2)cc1`, the IC50 result is “inactive”.

Still in this experiment, the particulars now being: thallium flux FluoZin2 fluorescence, at 1 mM (top of the series).
As to `N#Cc1cc(CN2CCOCCOCCN(Cc3ccc(F)c(C#N)c3)CCOCC2)ccc1F`, the % TPNQ activity was found to be 14.7%.

On to `COc1ccc(CN2CCOCCOCCN(Cc3ccc(OC)nc3)CCOCC2)cn1`, for which the % TPNQ activity is 43.4%. On to `CSc1ccc(CN2CCOCCOCCN(Cc3ccc(SC)cc3)CCOCC2)cc1`, for which the “% TPNQ activity” value is “inactive”.
